In ChEMBL document CHEMBL1149815, “New amido derivatives as potential BKCa potassium channel activators. XI” (Eur J Med Chem, 2008):

Tests used:
Type in all cases: tissue-based
[1] = molecular target: Calcium-activated potassium channel subunit alpha-1 (Rattus norvegicus) (UniProt Q62976); assay: (§1) Induction of BK channel mediated vasorelaxation activity in Kcl-induced contraction in Wistar rat aorta
Method in brief: (§2)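 Endothelium-denuded thoracic aortic rings from male normotensive Wistar rats (250-350 g), equilibrated 60 min. Denudation was confirmed by acetylcholine relaxation below 10% of KCl tone. Rings were precontracted with 20 mM KCl; at plateau, 3-fold increasing concentrations were added cumulatively. Efficacy was maximal relaxation as % of KCl tone. pIC50 was -log molar concentration halving tone, not derived if efficacy was below 50%. 5-10 experiments.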

[2] = molecular target: Calcium-activated potassium channel subunit alpha-1 (Rattus norvegicus, UniProt Q62976); assay: as §1; method in brief: as §2
[3] = molecular target: Calcium-activated potassium channel subunit alpha-1 (Rattus norvegicus) (UniProt Q62976); assay: Induction of BK channel mediated vasorelaxation activity in Kcl-induced contraction in Wistar rat aorta in presence of IbTX; method in brief: as §2

Calcium-activated potassium channel subunit alpha-1, sequence (Q62976 whole entry): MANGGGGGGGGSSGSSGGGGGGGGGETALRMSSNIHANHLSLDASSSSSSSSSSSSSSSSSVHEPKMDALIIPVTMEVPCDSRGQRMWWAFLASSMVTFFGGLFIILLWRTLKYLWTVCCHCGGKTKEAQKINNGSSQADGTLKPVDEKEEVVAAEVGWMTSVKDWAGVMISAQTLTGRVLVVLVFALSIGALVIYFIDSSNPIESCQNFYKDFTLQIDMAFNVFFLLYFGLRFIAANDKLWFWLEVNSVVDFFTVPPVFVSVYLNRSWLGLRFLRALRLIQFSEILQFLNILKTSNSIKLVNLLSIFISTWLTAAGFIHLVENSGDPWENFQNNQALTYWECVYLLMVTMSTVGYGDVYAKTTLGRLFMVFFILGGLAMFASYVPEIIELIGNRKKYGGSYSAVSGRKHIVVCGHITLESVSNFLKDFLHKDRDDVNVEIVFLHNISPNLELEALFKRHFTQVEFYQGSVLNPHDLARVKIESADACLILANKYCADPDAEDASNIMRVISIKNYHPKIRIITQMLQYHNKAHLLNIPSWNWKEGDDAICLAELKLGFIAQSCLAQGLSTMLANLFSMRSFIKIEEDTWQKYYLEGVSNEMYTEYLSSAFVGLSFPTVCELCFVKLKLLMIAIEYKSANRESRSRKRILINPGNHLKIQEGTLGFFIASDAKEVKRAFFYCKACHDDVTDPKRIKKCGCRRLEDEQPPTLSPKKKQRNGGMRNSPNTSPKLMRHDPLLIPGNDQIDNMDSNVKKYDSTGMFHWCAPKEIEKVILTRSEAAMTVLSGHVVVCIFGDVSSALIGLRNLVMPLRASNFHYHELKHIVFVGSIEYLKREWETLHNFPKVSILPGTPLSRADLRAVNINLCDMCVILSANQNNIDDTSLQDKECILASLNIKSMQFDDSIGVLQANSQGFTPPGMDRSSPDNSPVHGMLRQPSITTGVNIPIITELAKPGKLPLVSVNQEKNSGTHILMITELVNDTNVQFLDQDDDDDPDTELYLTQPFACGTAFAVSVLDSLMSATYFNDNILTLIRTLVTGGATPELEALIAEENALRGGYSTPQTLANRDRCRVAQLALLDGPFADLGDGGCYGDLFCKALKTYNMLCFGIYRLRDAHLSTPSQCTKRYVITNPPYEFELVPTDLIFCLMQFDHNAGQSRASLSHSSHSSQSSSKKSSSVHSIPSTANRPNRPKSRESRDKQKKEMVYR
Calcium-activated potassium channel subunit alpha-1 (Rattus norvegicus), sequence (Q62976 whole entry): as above

SMILES	Emax [1] [%]	IC50 [2] [µM]	Emax [3] [%]
O=C(Cc1ccccc1O)NCc1ccccc1	33		
COc1ccccc1CC(=O)Nc1cc(Cl)ccc1O	37		
O=C(Cc1ccccc1C(F)(F)F)Nc1cc(Cl)ccc1O	50		
COc1ccccc1CC(=O)Nc1cc([N+](=O)[O-])ccc1OC	21		
COc1ccccc1CC(=O)NCc1ccccc1	25		
Cc1cc([N+](=O)[O-])ccc1NC(=O)Cc1ccccc1O	84	20	32
COc1ccccc1CC(=O)Nc1ccc([N+](=O)[O-])cc1	29		
O=c1[nH]c2cc(C(F)(F)F)ccc2n1-c1cc(C(F)(F)F)ccc1O		4.37	
O=C(Cc1ccccc1O)NCc1ccccc1[N+](=O)[O-]	40		
O=C(Cc1ccccc1O)Nc1ccccc1	40		
COc1ccccc1C(=O)NCc1ccccc1	23		

Further lines, results first:

Emax [1] [%]	IC50 [2] [µM]	Emax [3] [%]	SMILES
28			COc1ccccc1CC(=O)Nc1ccccc1F
47			O=C(NCc1ccccc1)c1ccccc1O
61	24.5		COc1ccccc1CC(=O)Nc1cc(C)ccc1O
29			COc1ccccc1C(=O)NCc1ccccc1[N+](=O)[O-]
40			COc1ccccc1CNC(=O)Cc1ccccc1O
82	18.2		COc1ccc([N+](=O)[O-])cc1NC(=O)Cc1ccccc1O
43			O=C(Cc1ccccc1O)Nc1ccccc1F
47			O=C(NCc1ccccc1[N+](=O)[O-])c1ccccc1O
55	27.5		O=C(Cc1ccccc1C(F)(F)F)Nc1ccccc1F
16			COc1ccccc1CNC(=O)c1ccccc1OC
79	22.9		O=C(Cc1ccccc1O)Nc1ccc([N+](=O)[O-])cc1
22			COc1ccccc1CNC(=O)Cc1ccccc1OC
